{
  "source": "ChEMBL document CHEMBL2375270",
  "about": "“Structure-based design, SAR analysis and antitumor activity of PI3K/mTOR dual inhibitors from 4-methylpyridopyrimidinone series” (Bioorg Med Chem Lett, 2013)",
  "data": [
    {"tested_on": "Plasma", "assay": "Drug metabolism in human plasma assessed as formation of 2-((trans)-4-(2-amino-6-(6-methoxypyridin-3-yl)-4-methyl-7-oxopyrido[2,3-d]pyrimidin-8(7H)-yl)cyclohexyloxy)acetic acid at 8 mg, po qd for 21 days by HPLC analysis", "type": "ADME, organism-based", "details": "in vivo, 504 h; call rule not given here", "method_in_brief": "(§1)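 Human plasma came from patients given 8 mg once daily in a clinical dose-escalation study. Metabolites were profiled from the total ion chromatogram. Peaks were assigned by retention time and molecular ion (m/z) against reference standards and parent drug.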", "values": [
      {"smiles": "COc1ccc(-c2cc3c(C)nc(N)nc3n([C@H]3CC[C@H](OCCO)CC3)c2=O)cn1", "note": "[PF-04691502]", "Drug metabolism": "Active"}
    ]},
    {"tested_on": "Plasma", "assay": "Drug metabolism in human plasma assessed as formation of glucuronide conjugate at 8 mg, po qd for 21 days by HPLC analysis", "type": "ADME, organism-based", "details": "in vivo, 504 h", "method_in_brief": "as §1", "values": [
      {"smiles": "COc1ccc(-c2cc3c(C)nc(N)nc3n([C@H]3CC[C@H](OCCO)CC3)c2=O)cn1", "note": "[PF-04691502]", "Drug metabolism": "Active"}
    ]},
    {"tested_on": "not listed separately", "assay": "Toxicity against nu/nu mouse", "type": "organism-based", "details": "in vivo", "method_in_brief": "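Tolerability assessed in mice bearing U87 xenografts during tumour growth inhibition studies. Groups received vehicle or 1, 3 or 10 mg/kg. Plasma free drug levels and AKT phosphorylation were sampled at 1 h and 24 h in the top-dose group.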", "units": {"MTD": "mg/kg"}, "values": [
      {"smiles": "COc1ncc(-c2cc3c(C)nc(N)nc3n([C@H]3CC[C@H](OCO)CC3)c2=O)cc1F", "MTD": 10}
    ]},
    {"tested_on": "not listed separately", "assay": "Volume of distribution at steady state in rat", "type": "ADME, organism-based", "details": "in vivo, read-out: Vdss", "units": {"Vd": "L/kg"}, "values": [
      {"smiles": "COc1ncc(-c2cc3c(C)nc(N)nc3n([C@H]3CC[C@H](OCO)CC3)c2=O)cc1F", "Vd": 4.08}
    ]},
    {"tested_on": "not listed separately", "assay": "Permeability across dog RRCK cells", "type": "ADME, cell-based, Canis lupus familiaris, MDCKII-LE", "details": "MDCK, read-out: permeability", "units": {"Papp": "×10⁻⁶ cm/s"}, "values": [
      {"smiles": "Cc1nc(N)nc2c1cc(-c1cnc3ccccc3c1)c(=O)n2[C@H]1CC[C@H](OCO)CC1", "Papp": 19.7},
      {"smiles": "COc1ncc(-c2cc3c(C)nc(N)nc3n([C@H]3CC[C@H](OCC(N)=O)CC3)c2=O)cc1F", "Papp": 26.2},
      {"smiles": "COc1ncc(-c2cc3c(C)nc(N)nc3n([C@H]3CC[C@H](OCC(N)=O)CC3)c2=O)cn1", "Papp": 29.8},
      {"smiles": "COc1ccc(-c2cc3c(C)nc(N)nc3n([C@H]3CC[C@@H](OCC(N)=O)CC3)c2=O)cn1", "Papp": 30.3},
      {"smiles": "COc1ccc(-c2cc3c(C)nc(N)nc3n([C@H]3CC[C@H](OCC(=O)O)CC3)c2=O)cn1", "Papp": 0.295},
      {"smiles": "Cc1nc(N)nc2c1cc(-c1cn[nH]c1)c(=O)n2[C@H]1CC[C@@H](OCC(N)=O)CC1", "Papp": 0.151},
      {"smiles": "COc1ncc(-c2cc3c(C)nc(N)nc3n([C@H]3CC[C@@H](OCC(N)=O)CC3)c2=O)cn1", "Papp": 30.1},
      {"smiles": "Cc1nc(N)nc2c1cc(-c1cnc3ccccc3c1)c(=O)n2[C@H]1CC[C@H](OCC(N)=O)CC1", "Papp": 9.02},
      {"smiles": "Cc1nc(N)nc2c1cc(-c1cnn(C)c1)c(=O)n2[C@H]1CC[C@@H](OCO)CC1", "Papp": 23.3},
      {"smiles": "Cc1nc(N)nc2c1cc(-c1cn[nH]c1)c(=O)n2[C@H]1CC[C@@H](OCO)CC1", "Papp": 12.6},
      {"smiles": "COc1ncc(-c2cc3c(C)nc(N)nc3n([C@H]3CC[C@H](OCO)CC3)c2=O)cn1", "Papp": 21.3},
      {"smiles": "COc1ncc(-c2cc3c(C)nc(N)nc3n([C@H]3CC[C@@H](OCC(N)=O)CC3)c2=O)cc1F", "Papp": 26.2},
      {"smiles": "COc1ccc(-c2cc3c(C)nc(N)nc3n([C@H]3CC[C@H](OCC(N)=O)CC3)c2=O)cn1", "Papp": 4.58},
      {"smiles": "Cc1nc(N)nc2c1cc(-c1cnc3ccccc3c1)c(=O)n2[C@H]1CC[C@@H](OCC(N)=O)CC1", "Papp": 4.57},
      {"smiles": "Cc1nc(N)nc2c1cc(-c1cnc3ccccc3c1)c(=O)n2[C@H]1CC[C@@H](OCO)CC1", "Papp": 41.6}
    ]},
    {"tested_on": "not listed separately", "assay": "Oral bioavailability in rat", "type": "ADME, organism-based", "details": "in vivo", "units": {"bioavailability": "%"}, "values": [
      {"smiles": "COc1ncc(-c2cc3c(C)nc(N)nc3n([C@H]3CC[C@H](OCO)CC3)c2=O)cc1F", "bioavailability": 79}
    ]}
  ]
}
